Data set [1] deals with T1, 5-hydroxytryptamine receptor 2C (Homo sapiens, UniProt P28335).
T1 sequence (P28335 whole entry): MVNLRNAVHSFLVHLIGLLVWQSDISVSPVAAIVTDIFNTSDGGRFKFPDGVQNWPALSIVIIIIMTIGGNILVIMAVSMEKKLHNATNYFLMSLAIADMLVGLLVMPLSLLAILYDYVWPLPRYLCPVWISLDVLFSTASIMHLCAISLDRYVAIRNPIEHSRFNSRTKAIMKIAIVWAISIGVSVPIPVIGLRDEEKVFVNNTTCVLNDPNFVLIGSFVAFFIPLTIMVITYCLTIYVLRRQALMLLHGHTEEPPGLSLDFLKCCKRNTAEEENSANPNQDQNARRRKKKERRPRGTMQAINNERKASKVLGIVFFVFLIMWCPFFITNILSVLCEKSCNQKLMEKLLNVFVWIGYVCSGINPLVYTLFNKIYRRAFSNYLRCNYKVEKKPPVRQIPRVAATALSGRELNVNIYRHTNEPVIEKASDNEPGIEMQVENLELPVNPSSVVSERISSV
The experiment in a line: Binding affinity to 5HT2C receptor (unknown origin). In a few lines:
(§1)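 Radioligand displacement binding. Ki is the mean ± SEM of three experiments.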

For data set [2], the system named is Mus musculus. The experiment in a line: Antipsychotic activity in po dosed mouse assessed as suppression of apomorphine-induced climbing behaviour. The format is functional. The method in brief:
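Mice climbing induced by apomorphine 1.0 mg/kg sc. Test article given po at 0.01, 0.03, 0.1, 0.3 and 1.0 mg/kg in 30% PEG 400. ED50 reported with 95% confidence limits.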

Data set [3] can be described thus: AUC (0 to t) in rat at 10 mg/kg, po. The format is ADME, organism-based. The settings on record: in vivo. On the set-up: dose 10 mg/kg. In a few lines:
(§2)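 Male rats, n = 6 per group, given a single oral dose of 10 mg/kg. PK parameters taken from serum concentration–time profiles: Cmax, Tmax, t1/2, AUC0-t, AUC0-∞, CL/F, F%.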

In data set [4] the target is Voltage-gated inwardly rectifying potassium channel KCNH2 (Homo sapiens, UniProt Q12809). The experiment in a line: Inhibition of human ERG by patch-clamp method. Background: Patch clamp records ionic current or voltage across a cell membrane.
Voltage-gated inwardly rectifying potassium channel KCNH2, sequence (Q12809 whole entry): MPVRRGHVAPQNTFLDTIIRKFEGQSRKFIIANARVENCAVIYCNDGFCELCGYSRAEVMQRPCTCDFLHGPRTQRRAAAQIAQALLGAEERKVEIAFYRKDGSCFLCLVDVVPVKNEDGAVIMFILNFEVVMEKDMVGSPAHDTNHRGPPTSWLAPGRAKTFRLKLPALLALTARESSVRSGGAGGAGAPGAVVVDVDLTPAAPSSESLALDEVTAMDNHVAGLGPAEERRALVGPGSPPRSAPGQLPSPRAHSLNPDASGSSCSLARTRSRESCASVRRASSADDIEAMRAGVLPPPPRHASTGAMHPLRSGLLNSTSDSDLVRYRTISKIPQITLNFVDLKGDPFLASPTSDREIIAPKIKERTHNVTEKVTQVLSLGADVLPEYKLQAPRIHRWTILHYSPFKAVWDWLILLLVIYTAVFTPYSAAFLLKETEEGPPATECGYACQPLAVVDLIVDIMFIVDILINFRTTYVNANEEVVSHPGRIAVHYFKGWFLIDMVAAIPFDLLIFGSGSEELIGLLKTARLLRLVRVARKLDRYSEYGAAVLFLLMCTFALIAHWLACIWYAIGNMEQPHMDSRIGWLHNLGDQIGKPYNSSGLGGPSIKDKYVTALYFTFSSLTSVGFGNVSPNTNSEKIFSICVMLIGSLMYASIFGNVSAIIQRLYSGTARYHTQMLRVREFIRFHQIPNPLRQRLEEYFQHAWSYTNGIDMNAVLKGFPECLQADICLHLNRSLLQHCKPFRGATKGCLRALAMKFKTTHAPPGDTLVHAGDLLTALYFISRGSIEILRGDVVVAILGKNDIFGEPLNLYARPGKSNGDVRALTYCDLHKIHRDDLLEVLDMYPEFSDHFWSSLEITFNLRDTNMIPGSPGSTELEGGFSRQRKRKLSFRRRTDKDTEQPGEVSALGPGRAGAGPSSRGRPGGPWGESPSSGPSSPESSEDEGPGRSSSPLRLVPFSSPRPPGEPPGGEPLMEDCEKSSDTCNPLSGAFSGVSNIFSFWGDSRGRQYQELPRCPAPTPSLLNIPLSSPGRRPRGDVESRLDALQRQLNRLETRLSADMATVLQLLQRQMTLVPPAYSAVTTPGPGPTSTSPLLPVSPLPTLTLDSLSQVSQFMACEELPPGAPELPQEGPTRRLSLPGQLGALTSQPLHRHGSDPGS
Data set [5] concerns Rattus norvegicus. The experiment in a line: Antipsychotic activity in po dosed rat assessed as suppression in conditioned avoidance response measured after 90 mins by CAR test. The format is functional. In a few lines:
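Rat conditioned avoidance responding tested 90 min after a single oral dose of 0.05, 0.15, 0.45 or 1.35 mg/kg in 30% PEG 400. n = 10 per group. Mean ± SEM, compared with vehicle (P < 0.05). ED50 reported.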

Data set [6] in a line: Therapeutic index, ratio of ED50 for induction of catalepsy in po dosed mouse to ED50 for antipsychotic activity in po dosed mouse assessed as reduction in MK-801-induced hyperlocomotor activity. Format: toxicity, organism-based. The settings on record: in vivo, read-out: Ratio ED50. In a few lines:
(§3)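 Therapeutic index is the catalepsy ED50 divided by the efficacy ED50 from the apomorphine climbing or MK-801 hyperactivity model. All were oral dosing in mice, vehicle 30% PEG 400.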

The nature of data set [7]: Half life in rat at 3 mg/kg, iv. The format is ADME, organism-based. Particulars: in vivo. In a few lines: (§4)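 Male rats, n = 6 per group, given a single intravenous dose of 3 mg/kg. PK parameters taken from serum concentration–time profiles: t1/2, AUC0-t, AUC0-∞, clearance.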
Data set [8] is described as follows: Cmax in rat at 10 mg/kg, po. Format: ADME, organism-based. Further details: route oral, dose 10 mg/kg. The settings on record: in vivo. The method in brief: as §2
In data set [9] the target is D(2) dopamine receptor (Homo sapiens, UniProt P14416). The experiment in a line: Binding affinity to D2 receptor (unknown origin). The method in brief:
as §1

The subject of data set [10] is Rattus norvegicus. The experiment in a line: Memory enhancement effect in rat assessed as increase in total exploratory time for novel objects at 0.1 to 0.3 mg/kg, po administered 1 hr prior to acquisition trial and measured after 24 hrs by novel object recognition test. Format: functional, organism-based. The settings on record: dose mg/kg 0.1-0.3, time 25.0 hrs.

Data set [11] can be described thus: Therapeutic index, ratio of ED50 for induction of catalepsy in po dosed mouse to ED50 for antipsychotic activity in po dosed mouse assessed as suppression of apomorphine-induced climbing. The settings on record: in vivo, read-out: Ratio ED50. The format is toxicity, organism-based. The method in brief:
as §3

The test system of data set [12] is Mus musculus. The experiment in a line: Antipsychotic activity in po dosed mouse assessed as reduction in MK-801-induced hyperlocomotor activity. Format: functional. The method in brief:
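Mice hyperactivity induced by MK-801 0.3 mg/kg sc, locomotor activity recorded. Oral dosing at 0.01–1.0 mg/kg (five doses) in 30% PEG 400. ED50 reported with 95% confidence limits.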

A short description of data set [13]: AUC (0 to infinity) in rat at 10 mg/kg, po. Further details: route oral, time infinity, dose 10 mg/kg. Particulars: in vivo. The format is ADME, organism-based. The method in brief: as §2
The subject of data set [14] is Mus musculus. The experiment in a line: Antipsychotic activity in po dosed mouse assessed as suppression in DOI-induced head twitching response. Format: functional. The method in brief:
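Mouse head twitch induced by DOI 1.0 mg/kg ip. Oral pretreatment at 0.01, 0.03, 0.1, 0.3 and 1.0 mg/kg in 30% PEG 400. ED50 reported with 95% confidence limits.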

The target of data set [15] is Histamine H1 receptor (Homo sapiens, UniProt P35367). The experiment in a line: Binding affinity to H1 receptor (unknown origin). Format: ADME.
Histamine H1 receptor, sequence (P35367 whole entry): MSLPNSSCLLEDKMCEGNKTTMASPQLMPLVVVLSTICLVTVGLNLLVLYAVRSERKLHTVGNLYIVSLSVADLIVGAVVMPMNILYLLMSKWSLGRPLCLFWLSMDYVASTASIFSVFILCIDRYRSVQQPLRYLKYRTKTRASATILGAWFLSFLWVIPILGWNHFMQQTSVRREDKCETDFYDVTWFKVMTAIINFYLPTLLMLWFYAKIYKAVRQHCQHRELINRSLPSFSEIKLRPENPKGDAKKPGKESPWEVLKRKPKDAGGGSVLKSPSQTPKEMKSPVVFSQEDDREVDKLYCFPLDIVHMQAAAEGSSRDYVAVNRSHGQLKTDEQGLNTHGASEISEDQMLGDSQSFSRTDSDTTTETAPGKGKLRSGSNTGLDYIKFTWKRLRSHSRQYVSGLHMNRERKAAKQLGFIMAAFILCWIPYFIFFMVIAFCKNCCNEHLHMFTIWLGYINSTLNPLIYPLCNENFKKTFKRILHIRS
Data set [16] in a line: […] in rat at 3 mg/kg, iv. Format: ADME, organism-based. Particulars: in vivo. In a few lines:
as §4

Data set [17] in a line: Induction of catalepsy in po dosed mouse by vertical grid and elevated bar test. Particulars: in vivo. Format: organism-based. In a few lines:
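Mouse catalepsy scored by vertical grid and elevated bar tests. Oral doses of 1, 5, 15, 45 and 100 mg/kg in 30% PEG 400. ED50 reported with 95% confidence limits.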

Data set [18] has as its target 5-hydroxytryptamine receptor 6 (Homo sapiens, UniProt P50406). The experiment in a line: Binding affinity to 5HT6 receptor (unknown origin). In a few lines: as §1
Data set [19] in a line: Half life in rat at 10 mg/kg, po. Format: ADME, organism-based. Particulars: in vivo. In a few lines: as §2

Each structure is given as a SMILES string. Active and inactive are the calls of the source. The calls are words filed in the database; no cut-off is given here.

This is an account of results in ChEMBL document CHEMBL4725387, “Synthesis and pharmacological evaluation of piperidine (piperazine)-amide substituted derivatives as multi-target antipsychotics” (Bioorg Med Chem Lett, 2020).

5-hydroxytryptamine receptor 6, sequence (P50406 whole entry): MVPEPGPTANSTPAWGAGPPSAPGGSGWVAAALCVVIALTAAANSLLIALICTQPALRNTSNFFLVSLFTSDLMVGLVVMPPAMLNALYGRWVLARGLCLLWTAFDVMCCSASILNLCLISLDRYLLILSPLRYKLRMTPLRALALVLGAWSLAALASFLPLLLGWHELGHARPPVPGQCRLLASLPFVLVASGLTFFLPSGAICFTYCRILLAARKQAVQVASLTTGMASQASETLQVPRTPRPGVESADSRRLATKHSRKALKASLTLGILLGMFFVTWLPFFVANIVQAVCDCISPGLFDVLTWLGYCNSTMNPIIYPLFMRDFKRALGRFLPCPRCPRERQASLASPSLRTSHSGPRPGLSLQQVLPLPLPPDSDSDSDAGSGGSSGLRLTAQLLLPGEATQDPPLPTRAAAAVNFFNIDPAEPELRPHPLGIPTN
D(2) dopamine receptor, sequence (P14416 whole entry): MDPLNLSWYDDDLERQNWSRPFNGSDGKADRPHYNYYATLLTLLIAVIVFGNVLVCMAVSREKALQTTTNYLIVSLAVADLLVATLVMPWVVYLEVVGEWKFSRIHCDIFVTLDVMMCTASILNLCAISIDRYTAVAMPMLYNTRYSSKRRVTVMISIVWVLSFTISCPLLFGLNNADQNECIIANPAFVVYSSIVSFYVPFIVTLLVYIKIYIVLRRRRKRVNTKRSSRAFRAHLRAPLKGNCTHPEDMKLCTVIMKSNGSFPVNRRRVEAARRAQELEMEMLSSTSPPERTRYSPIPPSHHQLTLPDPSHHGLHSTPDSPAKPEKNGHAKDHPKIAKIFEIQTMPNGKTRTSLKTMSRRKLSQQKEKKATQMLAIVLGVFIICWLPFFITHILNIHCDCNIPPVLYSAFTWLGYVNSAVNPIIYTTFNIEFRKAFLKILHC

On to `CC(=O)Nc1ccc(OCCCN2CCC(c3noc4cc(F)ccc34)CC2)cc1`, for which the Ki in data set [1] was 1990 nM; in data set [9] it was 2.1 nM; in [15], 2140 nM; in data set [18], 12.9 nM. In addition, the median effective dose (ED50) in [2] came to 0.28 mg/kg; in data set [5] (1.5 h), 0.28 mg/kg; in data set [12] it was 0.19 mg/kg; in data set [14], 0.22 mg/kg; in data set [17], 25.2 mg/kg. In [3], this compound yielded an AUC(0-t) of 9490 ng·h/mL. The IC50 in [4] came to 2980 nM. The Activity result in data set [5] and in [14] was “Dose-dependent effect” throughout. In addition, the selectivity ratio in data set [6] was 133; in data set [11], 90. Also, the half-life in [7] is 3.68 h; in data set [19], 3.34 h. In addition, the Cmax in data set [8] was 745 ng/mL. For the same compound, the outcome in data set [10] was Active. The same compound showed an AUC in data set [13] of 9638.27 ng·h/mL. For the same compound, the CL/F in data set [16] stood at 3.22 mL/h.

A word on the Ki: it is a dissociation constant, usually derived from enzyme kinetics or from competition with a known ligand. A low value points to a stronger hold on the target. Usually ED50 stands for the midpoint of the dose-response relation. Usually AUC(0-t) stands for exposure summed from dosing to a finite time, without extrapolation to infinity. For orientation: IC50 means the concentration that inhibits the measured activity by half. High values mean weaker potency in that assay, low ones greater potency in that assay. For orientation: half-life means the time in which the quantity being followed falls by half. Higher therefore signals slow decline. The Cmax is the highest concentration seen after dosing. What is called AUC is the area under the concentration-time curve, a measure of exposure. In general, CL/F refers to the apparent clearance, not corrected for the fraction that reaches the circulation.
